Laboratory results published in ChEMBL document CHEMBL2040797, “Synthesis of benzimidazoles bearing oxadiazole nucleus as anticancer agents” (2012).

How the values were obtained:
Format in all cases: functional
NCI-H226 = test: Growth inhibition of human NCI-H226 cells at 10 uM after 48 hrs by sulforhodamine B assay; settings: NCI-H226, 48 h, read-out: GI
Method in brief: (§1)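 NCI one-dose primary screen at 10 (printed mM) across the 60-line panel. Cells in RPMI 1640 with 5% FBS and 2 mM L-glutamine, plated at 5000–40,000 cells/well and incubated 24 h before dosing. Exposure 48 h at 37 °C, 5% CO2. Adherent cells were fixed with cold TCA, suspension cells fixed after settling. SRB stain, absorbance 515 nm. Reported as percent growth of treated cells relative to control.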

COLO 205 = test: Growth inhibition of human COLO205 cells at 10 uM after 48 hrs by sulforhodamine B assay; settings: COLO 205, 48 h, read-out: GI; method in brief: as §1
SF-268 = test: Growth inhibition of human SF268 cells at 10 uM after 48 hrs by sulforhodamine B assay; settings: SF-268, 48 h, read-out: GI; method in brief: as §1
LOX IMVI = test: Growth inhibition of human LOXIMVI cells at 10 uM after 48 hrs by sulforhodamine B assay; settings: read-out: GI; method in brief: as §1
M14 = test: Growth inhibition of human M14 cells at 10 uM after 48 hrs by sulforhodamine B assay; settings: M14, 48 h, read-out: GI; method in brief: as §1
SK-MEL-2 = test: Growth inhibition of human SK-MEL-2 cells at 10 uM after 48 hrs by sulforhodamine B assay; settings: SK-MEL-2, 48 h, read-out: GI; method in brief: as §1
SK-MEL-5 = test: Growth inhibition of human SK-MEL-5 cells at 10 uM after 48 hrs by sulforhodamine B assay; settings: SK-MEL-5, 48 h, read-out: GI
Method in brief: (§2)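 NCI-60 single-dose screen. Cells grown in RPMI 1640 with 5% FBS and L-glutamine, plated at 5000–40,000 cells/well by doubling time, and preincubated 24 h at 37 °C, 5% CO2. Compound stocks in DMSO, added at one concentration, then incubated 48 h. Adherent cells fixed with cold TCA (10% final), stained with 0.4% SRB, dye solubilized in 10 mM Tris base, A515 read. Reported as percent growth relative to untreated control.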

OVCAR-5 [1] = test: Growth inhibition of human OVCAR5 cells at 10 uM after 48 hrs by sulforhodamine B assay; settings: OVCAR-5, 48 h, read-out: GI; method in brief: as §1
SK-OV-3 = test: Growth inhibition of human SKOV3 cells at 10 uM after 48 hrs by sulforhodamine B assay; settings: SK-OV-3, 48 h, read-out: GI; method in brief: as §2
ACHN [2] = test: Growth inhibition of human ACHN cells at 10 uM after 48 hrs by sulforhodamine B assay; settings: read-out: GI; method in brief: as §1
CAKI-1 = test: Growth inhibition of human Caki1 cells at 10 uM after 48 hrs by sulforhodamine B assay; settings: CAKI-1, 48 h, read-out: GI; method in brief: as §1
SN12C = test: Growth inhibition of human SN12C cells at 10 uM after 48 hrs by sulforhodamine B assay; settings: read-out: GI; method in brief: as §2
MDA-MB-231 = test: Growth inhibition of human MDA-MB-231 cells at 10 uM after 48 hrs by sulforhodamine B assay; settings: MDA-MB-231, 48 h, read-out: GI; method in brief: as §1
BT-549 = test: Growth inhibition of human BT549 cells at 10 uM after 48 hrs by sulforhodamine B assay; settings: BT-549, 48 h, read-out: GI; method in brief: as §1
CCRF-CEM = test: Cytotoxicity against human CCRF-CEM cells after 48 hrs by sulforhodamine B assay
Method in brief: (§3)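 NCI 60-panel screen. Cells were grown in RPMI 1640 with 5% FBS and L-glutamine and plated at 5000–40,000 cells/well according to doubling time. They were preincubated 24 h at 37 °C, 5% CO2, then exposed 48 h to five 10-fold dilutions. Adherent cells were fixed with cold TCA, final 10%; suspension cells were fixed after settling. Cells were stained with 0.4% SRB and read at 515 nm. Tz/C/Ti growth curves gave GI50, TGI and LC50.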

RPMI-8226 = test: Cytotoxicity against human RPMI8226 cells after 48 hrs by sulforhodamine B assay; settings: RPMI-8226, 48 h; method in brief: as §3
SW-620 = test: Cytotoxicity against human SW620 cells after 48 hrs by sulforhodamine B assay; settings: SW-620, 48 h; method in brief: as §3
SNB-19 = test: Cytotoxicity against human SNB19 cells after 48 hrs by sulforhodamine B assay; settings: SNB-19, 48 h; method in brief: as §3
SNB-75 = test: Cytotoxicity against human SNB75 cells after 48 hrs by sulforhodamine B assay; settings: SNB-75, 48 h; method in brief: as §3
U-251 = test: Cytotoxicity against human U251 cells after 48 hrs by sulforhodamine B assay; settings: U-251, 48 h
Method in brief: (§4)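 NCI 60 panel five-dose screen. Cells in RPMI 1640 with 5% FBS and 2 mM L-glutamine, plated at 5000–40,000 cells/well and preincubated 24 h. Compounds were tested at five 10-fold concentrations (0.01–100) for 48 h at 37 °C, 5% CO2. Cells were fixed with TCA and stained with SRB, absorbance 515 nm. GI50, TGI and LC50 were taken from % growth curves against time-zero and control.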

OVCAR-5 [3] = test: Cytotoxicity against human OVCAR5 cells after 48 hrs by sulforhodamine B assay; settings: OVCAR-5, 48 h; method in brief: as §3
786-0 = test: Cytotoxicity against human 786-0 cells after 48 hrs by sulforhodamine B assay; settings: 786-0, 48 h; method in brief: as §3
ACHN [4] = test: Cytotoxicity against human ACHN cells after 48 hrs by sulforhodamine B assay; method in brief: as §3
TK-10 = test: Cytotoxicity against human TK10 cells after 48 hrs by sulforhodamine B assay; settings: TK-10, 48 h; method in brief: as §4
DU-145 = test: Cytotoxicity against human DU145 cells after 48 hrs by sulforhodamine B assay; settings: DU-145, 48 h; method in brief: as §3
HL-60(TB) = test: Growth inhibition of human HL-60(TB) cells at 10 uM after 48 hrs by sulforhodamine B assay; settings: HL-60, 48 h, read-out: GI
Method in brief: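 NCI 60-panel primary one-dose screen. Cells are grown in RPMI 1640 with 5% FBS, plated by doubling time and pre-incubated 24 h at 37 °C, 5% CO2. They are exposed for 48 h to a single concentration. Settled suspension cells are fixed, then SRB-stained with absorbance at 515 nm. Output is percent growth of treated cells relative to untreated control, reported as a mean graph.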

[5] = read-out: LC50 (the source's name)

`O=C(CCc1nnc(-c2ccc(Cl)cc2Cl)o1)c1nc2ccccc2[nH]1` showed an inhibition of growth at 10 µM (NCI-H226) of 16.3%, an inhibition of growth at 10 µM (COLO 205) of 37.4% and an inhibition of growth at 10 µM (SF-268) of 31.9%. It also gave an inhibition of growth at 10 µM (LOX IMVI) of 44.9%, an inhibition of growth at 10 µM (M14) of 44.2% and an inhibition of growth at 10 µM (SK-MEL-2) of 40.6%. For the same molecule, the inhibition of growth at 10 µM (SK-MEL-5) was 33%, the inhibition of growth at 10 µM (OVCAR-5 [1]) was 18.9% and the inhibition of growth at 10 µM (SK-OV-3) was 35.2%. For the same molecule, the inhibition of growth at 10 µM (ACHN [2]) was 18.7%, the inhibition of growth at 10 µM (CAKI-1) was 40.2% and the inhibition of growth at 10 µM (SN12C) was 38.8%. It also gave an inhibition of growth at 10 µM (MDA-MB-231) of 61.7%, an inhibition of growth at 10 µM (BT-549) of 43.6% and a GI50 (CCRF-CEM) of 4.86 µM. For the same molecule, the TGI (CCRF-CEM) was 66 µM, the CC50 (CCRF-CEM; [5]) was 100 µM and the GI50 (RPMI-8226) was 3.61 µM. The TGI (RPMI-8226) was 23.3 µM, the CC50 (RPMI-8226; [5]) was 100 µM and the GI50 (SW-620) was 3.46 µM. It also gave a TGI (SW-620) of 16.3 µM, a CC50 (SW-620; [5]) of 74.3 µM and a GI50 (SNB-19) of 17.4 µM. It also gave a TGI (SNB-19) of 100 µM, a CC50 (SNB-19; [5]) of 100 µM and a GI50 (SNB-75) of 18.7 µM. The CC50 (SNB-75; [5]) was 100 µM, the GI50 (U-251) was 10.9 µM and the TGI (U-251) was 77.6 µM. The CC50 (U-251; [5]) was 100 µM, the GI50 (OVCAR-5 [3]) was 7.82 µM and the TGI (OVCAR-5 [3]) was 100 µM. The CC50 (OVCAR-5 [3]; [5]) was 100 µM, the GI50 (786-0) was 10.7 µM and the TGI (786-0) was 45.5 µM. For the same molecule, the CC50 (786-0; [5]) was 100 µM, the GI50 (ACHN [4]) was 11.9 µM and the TGI (ACHN [4]) was 100 µM. It also gave a CC50 (ACHN [4]; [5]) of 100 µM, a GI50 (TK-10) of 16.4 µM and a TGI (TK-10) of 100 µM. For the same molecule, the CC50 (TK-10; [5]) was 100 µM, the GI50 (DU-145) was 17.8 µM and the TGI (DU-145) was 100 µM. For the same molecule, the CC50 (DU-145; [5]) was 100 µM and the inhibition of growth at 10 µM (HL-60(TB)) was 134%.
